Test results from ChEMBL document CHEMBL1156445, “The rapamycin-binding domain of the protein kinase mammalian target of rapamycin is a destabilizing domain” (J Biol Chem, 2007).
The source made the active and inactive calls. The calls are words filed in the database; no cut-off is given here.

Columns and labels:
Type in all cases: cell-based
[1] = Activation of FKBP12-rapamycin binding domain R2110 mutant in african green monkey COS1 cells after 16 hrs assessed as induction of secreted alkaline phosphatase expression assay; conditions: COS-1, 16 h
Outline: (§1)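 COS-1 cells co-transfected by electroporation with Gal4BD-FKBP (pBJ5-GF3E), VP16AD-FRB (pBJ5-FRBVE, wild-type or mutant FRB) and SeAP reporter (pG5IL2SX). Cells treated in quadruplicate for 16 h with iRap (0.5-500 nM) or rapamycin (0.05-50 nM). SeAP read as fluorescence from methylumbelliferylphosphate substrate. EC50 derived from curve fits of mean (±SEM).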

NIH3T3 [2] = assay: Effect on stability of wild-type FKBP12-rapamycin binding domain protein expressed in mouse NIH3T3 cells assessed as increase in yellow fluorescent protein fluorescence level at 1 uM after 24 hrs by flow cytometry
Outline: (§2)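 FRB (mTOR residues 2015-2114, wild-type or mutant) fused to N-terminus of YFP in pBMN. NIH3T3 cells stably transduced with retrovirus from ΦNX cells; 293T cells transiently transfected (wild-type only). Cells mock-treated or given 1 μM iRap for 24 h, then trypsinized, PBS-washed and analysed by flow cytometry (10,000 events). Mean fluorescence intensity, triplicate.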

[3] = Activation of FKBP12-rapamycin binding domain A2020V I2021T D2096G stop codon mutant in african green monkey COS1 cells after 16 hrs assessed as induction of secreted alkaline phosphatase expression assay; conditions: COS-1, 16 h; outline: as §1
[4] = Activation of wild-type FKBP12-rapamycin binding domain protein in african green monkey COS1 cells after 16 hrs assessed as induction of secreted alkaline phosphatase expression assay; conditions: COS-1, 16 h; outline: as §1
[5] = Activation of FKBP12-rapamycin binding domain I2021V stop codon mutant in african green monkey COS1 cells after 16 hrs assessed as induction of secreted alkaline phosphatase expression assay; conditions: COS-1, 16 h; outline: as §1
NIH3T3 [6] = assay: Effect on stability of wild-type FKBP12-rapamycin binding domain protein expressed in mouse NIH3T3 cells assessed as increase in yellow fluorescent protein fluorescence level at 100 nM after 24 hrs by flow cytometry
Outline: (§3)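 NIH3T3 cells stably transduced with wtFRB-YFP, treated with iRap (10 nM to 10 μM). YFP fluorescence monitored by flow cytometry over 24 h, 10,000 events per sample. Mean fluorescence intensity expressed relative to the overall highest value; duplicate.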

[7] = Activation of FKBP12-rapamycin binding domain S2069P M2079I stop codon mutant in african green monkey COS1 cells after 16 hrs assessed as induction of secreted alkaline phosphatase expression assay; conditions: COS-1, 16 h; outline: as §1
[8] = Activation of FKBP12-rapamycin binding domain I2017V E2033G stop codon mutant in african green monkey COS1 cells after 16 hrs assessed as induction of secreted alkaline phosphatase expression assay; conditions: COS-1, 16 h; outline: as §1
[9] = Activation of FKBP12-rapamycin binding domain S2069P stop codon mutant in african green monkey COS1 cells after 16 hrs assessed as induction of secreted alkaline phosphatase expression assay; conditions: COS-1, 16 h; outline: as §1
[10] = Activation of FKBP12-rapamycin binding domain I2021T W2023R K2045L S2112P stop codon mutant in african green monkey COS1 cells after 16 hrs assessed as induction of secreted alkaline phosphatase expression assay; conditions: COS-1, 16 h; outline: as §1
[11] = Activation of FKBP12-rapamycin binding domain I2021T M2058V G2061D K2066R K2090R S2091L stop codon mutant in african green monkey COS1 cells after 16 hrs assessed as induction of secreted alkaline phosphatase expression assay; conditions: COS-1, 16 h; outline: as §1
[12] = Activation of FKBP12-rapamycin binding domain I2021T E2029G L2037S stop codon mutant in african green monkey COS1 cells after 16 hrs assessed as induction of secreted alkaline phosphatase expression assay; conditions: COS-1, 16 h; outline: as §1
NIH3T3 [13] = assay: Effect on stability of wild-type FKBP12-rapamycin binding domain protein expressed in mouse NIH3T3 cells assessed as increase in yellow fluorescent protein fluorescence level at 10 uM after 24 hrs by flow cytometry; outline: as §3
[14] = Activation of FKBP12-rapamycin binding domain M2026V E2049G stop codon mutant in african green monkey COS1 cells after 16 hrs assessed as induction of secreted alkaline phosphatase expression assay; conditions: COS-1, 16 h; outline: as §1
NIH3T3 [15] = assay: Effect on stability of wild-type FKBP12-rapamycin binding domain protein expressed in mouse NIH3T3 cells assessed as increase in yellow fluorescent protein fluorescence level at 10 nM after 24 hrs by flow cytometry; outline: as §3
[16] = Activation of FKBP12-rapamycin binding domain mutant in african green monkey COS1 cells after 16 hrs assessed as induction of secreted alkaline phosphatase expression assay; conditions: COS-1, 16 h; outline: as §1
NIH3T3 [17] = assay: Effect on stability of FKBP12-rapamycin binding domain H2024R stop codon mutant expressed in mouse NIH3T3 cells assessed as increase in yellow fluorescent protein fluorescence level at 1 uM after 24 hrs by flow cytometry; outline: as §2
[18] = Activation of FKBP12-rapamycin binding domain T2068S E2080G stop codon mutant in african green monkey COS1 cells after 16 hrs assessed as induction of secreted alkaline phosphatase expression assay; conditions: COS-1, 16 h; outline: as §1
[19] = Activation of FKBP12-rapamycin binding domain N2043S stop codon mutant in african green monkey COS1 cells after 16 hrs assessed as induction of secreted alkaline phosphatase expression assay; conditions: COS-1, 16 h; outline: as §1
NIH3T3 [20] = assay: Effect on stability of FKBP12-rapamycin binding domain K2066R D2077G stop codon mutant expressed in mouse NIH3T3 cells assessed as increase in yellow fluorescent protein fluorescence level at 1 uM after 24 hrs by flow cytometry; outline: as §2
[21] = Activation of FKBP12-rapamycin binding domain E2067G stop codon mutant in african green monkey COS1 cells after 16 hrs assessed as induction of secreted alkaline phosphatase expression assay; conditions: COS-1, 16 h; outline: as §1
293T = assay: Effect on stability of wild-type FKBP12-rapamycin binding domain protein expressed in human 293T cells assessed as increase in yellow fluorescent protein fluorescence level at 1 uM after 24 hrs by flow cytometry; outline: as §2
[22] = Activation of FKBP12-rapamycin binding domain H2024R stop codon mutant protein in african green monkey COS1 cells after 16 hrs assessed as induction of secreted alkaline phosphatase expression assay; conditions: COS-1, 16 h; outline: as §1
[23] = Activation of FKBP12-rapamycin binding domain C2085R stop codon mutant in african green monkey COS1 cells after 16 hrs assessed as induction of secreted alkaline phosphatase expression assay; conditions: COS-1, 16 h; outline: as §1
NIH3T3 [24] = assay: Effect on stability of FKBP12-rapamycin binding domain N2043S stop codon mutant expressed in mouse NIH3T3 cells assessed as increase in yellow fluorescent protein fluorescence level at 1 uM after 24 hrs by flow cytometry; outline: as §2
[25] = Activation of FKBP12-rapamycin binding domain I2021T K2045E E2049G M2057T E2083K stop codon mutant in african green monkey COS1 cells after 16 hrs assessed as induction of secreted alkaline phosphatase expression assay; conditions: COS-1, 16 h; outline: as §1
[26] = Activation of FKBP12-rapamycin binding domain I2021T A2100V stop codon mutant in african green monkey COS1 cells after 16 hrs assessed as induction of secreted alkaline phosphatase expression assay; conditions: COS-1, 16 h; outline: as §1
[27] = Activation of FKBP12-rapamycin binding domain K2066R D2077G stop codon mutant in african green monkey COS1 cells after 16 hrs assessed as induction of secreted alkaline phosphatase expression assay; conditions: COS-1, 16 h; outline: as §1
[28] = Activation of FKBP12-rapamycin binding domain stop codon>Leu mutant in african green monkey COS1 cells after 16 hrs assessed as induction of secreted alkaline phosphatase expression assay; conditions: COS-1, 16 h; outline: as §1
[29] = Activation of FKBP12-rapamycin binding domain T2064I Y2074H K2090R stop codon mutant in african green monkey COS1 cells after 16 hrs assessed as induction of secreted alkaline phosphatase expression assay; conditions: COS-1, 16 h; outline: as §1
NIH3T3 [30] = assay: Effect on stability of FKBP12-rapamycin binding domain T2068S E2080G stop codon mutant expressed in mouse NIH3T3 cells assessed as increase in yellow fluorescent protein fluorescence level at 1 uM after 24 hrs by flow cytometry; outline: as §2

CO[C@@H]1C[C@H](C[C@@H](C)[C@@H]2CC(=O)[C@H](C)/C=C(\C)[C@@H](O)[C@@H](OC)C(=O)[C@H](C)C[C@H](C)/C=C/C=C/C=C(\C)[C@@H](c3[nH]c4ccccc4c3C)C[C@@H]3CC[C@@H](C)[C@@](O)(O3)C(=O)C(=O)N3CCCC[C@H]3C(=O)O2)CC[C@H]1O
EC50 [1]: 250 nM | Activity (NIH3T3 [2]): 10 | EC50 [3]: 41.7 nM | EC50 [4]: 20.5 nM | EC50 [5]: 28.1 nM | Activity (NIH3T3 [6]): Active | EC50 [7]: 39.1 nM | EC50 [8]: 23 nM | EC50 [9]: 42.7 nM | EC50 [10]: 31.4 nM | EC50 [11]: 100 nM | EC50 [12]: 88.8 nM | Activity (NIH3T3 [13]): Active | EC50 [14]: 39 nM | Activity (NIH3T3 [15]): Active | EC50 [16]: 32.6 nM | Activity (NIH3T3 [17]): 4 | EC50 [18]: 19.3 nM | EC50 [19]: 24.9 nM | Activity (NIH3T3 [20]): 7 | EC50 [21]: 45.1 nM | Activity (293T): Active | EC50 [22]: 14.4 nM | EC50 [23]: 33.4 nM | Activity (NIH3T3 [24]): 8 | EC50 [25]: 29.7 nM | EC50 [26]: 67.4 nM | EC50 [27]: 20.4 nM | EC50 [28]: 26 nM | EC50 [29]: 22.1 nM | Activity (NIH3T3 [30]): 5
